Measurements from ChEMBL document CHEMBL1649165, “Activity profile in vitro of micafungin against Spanish clinical isolates of common and emerging species of yeasts and molds” (2009).

Legend:
Type in all cases: functional
Candida parapsilosis = assay: Antimicrobial activity against Candida parapsilosis by broth microdilution method; conditions: Lodderomyces parapsilosis
In short: (§1)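 Clinical isolates from human patients, tested by broth microdilution using the AFST-EUCAST reference procedure for fermentative yeasts. The MIC was read per that reference method.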

Candida tropicalis = assay: Antimicrobial activity against Candida tropicalis by broth microdilution method; in short: as §1
[1] = system: Meyerozyma guilliermondii; assay: Antimicrobial activity against Candida guilliermondii by broth microdilution method; in short: as §1
Kluyveromyces marxianus = assay: Antimicrobial activity against Candida kefyr by broth microdilution method; in short: as §1
Debaryomyces hansenii = assay: Antimicrobial activity against Candida famata by broth microdilution method; in short: as §1
Torulaspora delbrueckii = assay: Antimicrobial activity against Candida coliculosa by broth microdilution method; in short: as §1
[Candida] intermedia = Antimicrobial activity against Candida intermedia by broth microdilution method; conditions: Sungouiella intermedia; in short: as §1
[2] = system: Kazachstania pintolopesii; assay: Antimicrobial activity against Candida pintolopesii by broth microdilution method; conditions: Arxiozyma pintolopesii; in short: as §1
[Candida] zeylanoides = Antimicrobial activity against Candida zeylanoides by broth microdilution method; conditions: Dujonia zeylanoides; in short: as §1
Saccharomyces cerevisiae = assay: Antimicrobial activity against Saccharomyces cerevisiae by broth microdilution method
Yarrowia lipolytica = assay: Antimicrobial activity against Yarrowia lipolytica by broth microdilution method
[3] = system: Cryptococcus deneoformans; assay: Antimicrobial activity against Cryptococcus neoformans var. neoformans by broth microdilution method
In short: (§2)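 Clinical isolates of nonfermentative yeasts, tested by broth microdilution following EUCAST recommendations. The only change from that method was a minor modification to improve growth.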

Trichosporon dermatis = assay: Antimicrobial activity against Trichosporon dermatis by broth microdilution method; conditions: Cutaneotrichosporon dermatis
In short: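 Nonfermentative yeast clinical isolates (Rhodotorula, Trichosporon) tested by broth microdilution. The EUCAST yeast recommendations were followed strictly, with one minor modification to improve growth. MIC was read as the endpoint.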

Naganishia albida = assay: Antimicrobial activity against Cryptococcus albidus by broth microdilution method; in short: as §2
Papiliotrema laurentii = assay: Antimicrobial activity against Cryptococcus laurentii by broth microdilution method; in short: as §2
Trichosporon domesticum = assay: Antimicrobial activity against Trichosporon mycotoxinivorans by broth microdilution method; conditions: Apiotrichum domesticum
In short: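 Spanish human clinical isolates were tested as nonfermentative yeasts by broth microdilution. The method strictly followed the EUCAST recommendations, with a minor modification to improve growth, and the read-out was the MIC.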

Aspergillus niger = assay: Antimicrobial activity against Aspergillus niger by broth microdilution method
In short: (§3)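 Clinical mould isolates, tested by broth microdilution using the AFST-EUCAST reference method for filamentous fungi. For echinocandins, the endpoint was the minimum effective concentration: the lowest drug concentration giving aberrant hyphal growth, read with an inverted microscope.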

Aspergillus sydowii = assay: Antimicrobial activity against Aspergillus sydowii by broth microdilution method; in short: as §3
Aspergillus ustus = assay: Antimicrobial activity against Aspergillus ustus by broth microdilution method; in short: as §3
Fennellia nivea = assay: Antimicrobial activity against Aspergillus niveus by broth microdilution method; in short: as §3
Aspergillus sclerotiorum = assay: Antimicrobial activity against Aspergillus sclerotiorum by broth microdilution method; in short: as §3
Aspergillus = assay: Antimicrobial activity against Aspergillus spp. by broth microdilution method; in short: as §3
Penicillium = assay: Antimicrobial activity against Penicillium spp. by broth microdilution method
In short: (§4)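 Filamentous fungus clinical isolates tested by the AFST-EUCAST reference broth microdilution method for moulds. For echinocandins, the endpoint was the minimum effective concentration: the lowest drug concentration giving aberrant hyphal growth, read with an inverted microscope.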

Fusarium proliferatum = assay: Antimicrobial activity against Fusarium proliferatum by broth microdilution method; in short: as §3
Fusarium oxysporum = assay: Antimicrobial activity against Fusarium oxysporum by broth microdilution method; in short: as §3
Fusarium verticillioides = assay: Antimicrobial activity against Fusarium verticillioides by broth microdilution method; in short: as §4
Paecilomyces lilacinus = assay: Antimicrobial activity against Paecilomyces lilacinus by broth microdilution method; conditions: Purpureocillium lilacinum; in short: as §4
Acremonium sp. = assay: Antimicrobial activity against Acremonium sp.by broth microdilution method; in short: as §3
Trichoderma = assay: Antimicrobial activity against Trichoderma spp. by broth microdilution method; in short: as §4
[4] = Antimicrobial activity against Hormographiella aspergillata by broth microdilution method; conditions: Coprinopsis cinerea; in short: as §4
Fusarium reticulatum = assay: Antimicrobial activity against Fusarium reticulatum by broth microdilution method; in short: as §4
Neurospora sitophila = assay: Antimicrobial activity against Chrysonilia sitophila by broth microdilution method; in short: as §3
Lewia infectoria = assay: Antimicrobial activity against Alternaria infectoria by broth microdilution method; in short: as §3
Exophiala dermatitidis = assay: Antimicrobial activity against Exophiala dermatitidis by broth microdilution method
Aureobasidium pullulans = assay: Antimicrobial activity against Aureobasidium pullulans by broth microdilution method
Hortaea werneckii = assay: Antimicrobial activity against Hortaea werneckii by broth microdilution method
Cladosporium = assay: Antimicrobial activity against Cladosporium spp. by broth microdilution method; in short: as §3
Scytalidium hyalinum = assay: Antimicrobial activity against Scytalidium hyalinum by broth microdilution method; conditions: Neoscytalidium hyalinum; in short: as §4
Lichtheimia corymbifera = assay: Antimicrobial activity against Mycocladus corymbiferus by broth microdilution method; in short: as §4
[5] = Antimicrobial activity against Rhizopus microsporus by broth microdilution method; in short: as §4
Rhizomucor = assay: Antimicrobial activity against Rhizomucor spp.by broth microdilution method; in short: as §4
Saksenaea vasiformis = assay: Antimicrobial activity against Saksenaea vasiformis by broth microdilution method; in short: as §4
Exophiala jeanselmei = assay: Antimicrobial activity against Exophiala jeanselmei by broth microdilution method
Beauveria bassiana = assay: Antimicrobial activity against Beauveria bassiana by broth microdilution method; in short: as §3

CC[C@H](C)C[C@H](C)CCCCCCCCC(=O)N[C@H]1C[C@@H](O)[C@@H](NCCN)NC(=O)[C@@H]2[C@@H](O)CCN2C(=O)[C@H]([C@H](O)CCN)NC(=O)[C@H]([C@H](O)[C@@H](O)c2ccc(O)cc2)NC(=O)[C@@H]2C[C@@H](O)CN2C(=O)[C@H]([C@@H](C)O)NC1=O [CASPOFUNGIN]
1 µg/mL: MIC50 (Candida parapsilosis) | MIC90 (Candida parapsilosis) | MIC90 [1] | MIC90 (Saccharomyces cerevisiae) | MIC90 (Yarrowia lipolytica) | MIC90 (Aspergillus sydowii) | MIC90 (Acremonium sp.) | MIC90 (Exophiala dermatitidis) | MIC90 (Aureobasidium pullulans) | MIC90 (Hortaea werneckii) | MIC90 (Cladosporium) | MIC90 (Scytalidium hyalinum) | MIC90 (Exophiala jeanselmei)
0.06 µg/mL: MIC50 (Kluyveromyces marxianus) | MIC50 (Debaryomyces hansenii) | MIC50 (Torulaspora delbrueckii) | MIC50 ([Candida] intermedia) | MIC50 [2] | MIC50 ([Candida] zeylanoides)
0.5 µg/mL: MIC50 [1] | MIC90 (Debaryomyces hansenii) | MIC90 (Torulaspora delbrueckii) | MIC90 ([Candida] intermedia) | MIC90 [2] | MIC90 ([Candida] zeylanoides) | MIC50 (Saccharomyces cerevisiae) | MIC50 (Yarrowia lipolytica) | MIC90 (Aspergillus niger) | MIC90 (Aspergillus ustus) | MIC90 (Fennellia nivea) | MIC90 (Aspergillus sclerotiorum) | MIC90 (Aspergillus) | MIC50 (Acremonium sp.)
0.12 µg/mL: MIC50 (Candida tropicalis) | MIC90 (Kluyveromyces marxianus) | MIC50 (Aspergillus ustus) | MIC50 (Fennellia nivea) | MIC50 (Aspergillus sclerotiorum) | MIC50 (Aspergillus)
8 µg/mL: MIC90 (Penicillium)
0.25 µg/mL: MIC90 (Candida tropicalis) | MIC50 (Aspergillus niger) | MIC50 (Aspergillus sydowii) | MIC50 (Penicillium) | MIC50 (Exophiala dermatitidis) | MIC50 (Aureobasidium pullulans) | MIC50 (Hortaea werneckii) | MIC50 (Cladosporium) | MIC50 (Scytalidium hyalinum) | MIC50 (Exophiala jeanselmei)
> 16 µg/mL: MIC50 [3] | MIC90 [3] | MIC50 (Trichosporon dermatis) | MIC90 (Trichosporon dermatis) | MIC50 (Naganishia albida) | MIC90 (Naganishia albida) | MIC50 (Papiliotrema laurentii) | MIC90 (Papiliotrema laurentii) | MIC50 (Trichosporon domesticum) | MIC90 (Trichosporon domesticum) | MIC50 (Fusarium proliferatum) | MIC90 (Fusarium proliferatum) | MIC50 (Fusarium oxysporum) | MIC90 (Fusarium oxysporum) | MIC50 (Fusarium verticillioides) | MIC90 (Fusarium verticillioides) | MIC50 (Paecilomyces lilacinus) | MIC90 (Paecilomyces lilacinus) | MIC50 (Trichoderma) | MIC90 (Trichoderma) | MIC50 [4] | MIC90 [4] | MIC50 (Fusarium reticulatum) | MIC90 (Fusarium reticulatum) | MIC50 (Neurospora sitophila) | MIC90 (Neurospora sitophila) | MIC50 (Lewia infectoria) | MIC90 (Lewia infectoria) | MIC50 (Lichtheimia corymbifera) | MIC90 (Lichtheimia corymbifera) | MIC50 [5] | MIC90 [5] | MIC50 (Rhizomucor) | MIC90 (Rhizomucor) | MIC50 (Saksenaea vasiformis) | MIC90 (Saksenaea vasiformis) | MIC50 (Beauveria bassiana) | MIC90 (Beauveria bassiana)
